Reference: ChEMBL document CHEMBL2062453, “Lead optimization through VLAK protocol: new annelated pyrrolo-pyrimidine derivatives as antitumor agents” (2012)

Assays:
Type in all cases: functional
MDA-MB-435 = assay: Cytotoxicity against human MDA-MB-435 cells after 48 hrs by SRB assay; conditions: MDA-MB-435, 48 h; for TGI: read-out: pTGI (converted)
In short: (§1)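 NCI 60-cell five-dose screen. Cells grown in RPMI 1640 with 5% FBS and 2 mM glutamine, plated at 5000–40,000 cells/well, and preincubated 24 h at 37 °C in 5% CO2. Time-zero plates fixed with TCA. Five serial dilutions of DMSO stock added, then 48 h exposure. TCA fixation, 0.4% SRB staining, absorbance read at 515 nm. GI50 from [(Ti−Tz)/(C−Tz)]×100 = 50.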

U-251 = assay: Cytotoxicity against human U251 cells after 48 hrs by SRB assay; conditions: U-251, 48 h; for TGI: read-out: pTGI (converted)
In short: (§2)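 NCI 60-panel five-dose screen. Cells in RPMI 1640 with 5% FBS and 2 mM glutamine, plated at 5000–40,000 cells/well and preincubated 24 h at 37 °C under 5% CO2. Five 10-fold or half-log dilutions were added from a DMSO stock for 48 h. Cells were TCA-fixed (SR settled cells: 16% final), SRB-stained and read at 515 nm. GI50 was taken where (Ti−Tz)/(C−Tz)×100 = 50.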

NCI-H522 = assay: Cytotoxicity against human NCI-H522 cells after 48 hrs by SRB assay; conditions: NCI-H522, 48 h
In short: (§3)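 Five-dose screen, 10-fold or ½-log dilutions, compound stock in DMSO. Cells were in RPMI 1640 with 5% FBS and 2 mM glutamine at 5000–40,000 cells/well, preincubated 24 h, 37 °C, 5% CO₂, with a time-zero plate TCA-fixed. After 48 h drug exposure, cells were TCA-fixed and stained with 0.4% SRB, read at 515 nm. GI50, TGI and LC50 were derived from time-zero, control and test absorbances.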

BT-549 = assay: Cytotoxicity against human BT549 cells after 48 hrs by SRB assay; conditions: BT-549, 48 h; for TGI: read-out: pTGI (converted); in short: as §1
EKVX = assay: Cytotoxicity against human EKVX cells after 48 hrs by SRB assay; conditions: for TGI: read-out: pTGI (converted); in short: as §1
LOX IMVI = assay: Cytotoxicity against human LOXIMVI cells after 48 hrs by SRB assay; conditions: for TGI: read-out: pTGI (converted); in short: as §1
SNB-19 = assay: Cytotoxicity against human SNB19 cells after 48 hrs by SRB assay; conditions: SNB-19, 48 h; for TGI: read-out: pTGI (converted); in short: as §3
PC-3 = assay: Cytotoxicity against human PC3 cells after 48 hrs by SRB assay; conditions: PC-3, 48 h; for TGI: read-out: pTGI (converted); in short: as §3
NCI-H322M = assay: Cytotoxicity against human NCI-H322M cells after 48 hrs by SRB assay; conditions: for TGI: read-out: pTGI (converted); in short: as §3
COLO 205 = assay: Cytotoxicity against human COLO205 cells after 48 hrs by SRB assay; conditions: COLO 205, 48 h; for TGI: read-out: pTGI (converted); in short: as §1
HCC 2998 = assay: Cytotoxicity against human HCC2998 cells after 48 hrs by SRB assay; conditions: HCC 2998, 48 h; for TGI: read-out: pTGI (converted); in short: as §1
M14 = assay: Cytotoxicity against human M14 cells after 48 hrs by SRB assay; conditions: M14, 48 h; for TGI: read-out: pTGI (converted); in short: as §1
CAKI-1 = assay: Cytotoxicity against human Caki1 cells after 48 hrs by SRB assay; conditions: CAKI-1, 48 h; for TGI: read-out: pTGI (converted); in short: as §1
HOP-92 = assay: Cytotoxicity against human HOP92 cells after 48 hrs by SRB assay; conditions: HOP-92, 48 h
In short: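 NCI 60-line five-dose screen. Cells are grown in RPMI 1640 with 5% FBS and 2 mM glutamine, plated at 5000–40,000 cells/well, and preincubated 24 h at 37 °C in 5% CO2. Compound is dissolved in DMSO and given at five concentrations (10-fold or ½-log dilutions) for 48 h. Cells are TCA-fixed (HL-60(TB), suspension: 16% final; HOP92, adherent: 10% final), SRB-stained and read at 515 nm. GI50 comes from [(Ti−Tz)/(C−Tz)]×100 = 50.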

SK-MEL-5 = assay: Cytotoxicity against human SK-MEL-5 cells after 48 hrs by SRB assay; conditions: SK-MEL-5, 48 h; for TGI: read-out: pTGI (converted); in short: as §3
UO-31 = assay: Cytotoxicity against human UO31 cells after 48 hrs by SRB assay; conditions: UO-31, 48 h; for TGI: read-out: pTGI (converted); in short: as §2
NCI-H226 = assay: Cytotoxicity against human NCI-H226 cells after 48 hrs by SRB assay; conditions: NCI-H226, 48 h; for TGI: read-out: pTGI (converted); in short: as §3
NCI-H23 = assay: Cytotoxicity against human NCI-H23 cells after 48 hrs by SRB assay; conditions: NCI-H23, 48 h; for TGI: read-out: pTGI (converted); in short: as §3
MDA-MB-231 = assay: Cytotoxicity against human MDA-MB-231 cells after 48 hrs by SRB assay; conditions: MDA-MB-231, 48 h; for TGI: read-out: pTGI (converted); in short: as §1
OVCAR-8 = assay: Cytotoxicity against human OVCAR8 cells after 48 hrs by SRB assay; conditions: OVCAR-8, 48 h; for TGI: read-out: pTGI (converted); in short: as §3
NCI/ADR-RES = assay: Cytotoxicity against human NCI/ADR-RES cells after 48 hrs by SRB assay; conditions: for TGI: read-out: pTGI (converted); in short: as §3
SF-295 = assay: Cytotoxicity against human SF295 cells after 48 hrs by SRB assay; conditions: SF-295, 48 h; for TGI: read-out: pTGI (converted); in short: as §3
SK-MEL-2 = assay: Cytotoxicity against human SK-MEL-2 cells after 48 hrs by SRB assay; conditions: SK-MEL-2, 48 h; for TGI: read-out: pTGI (converted); in short: as §3
HT-29 = assay: Cytotoxicity against human HT-29 cells after 48 hrs by SRB assay; conditions: HT-29, 48 h; for TGI: read-out: pTGI (converted); in short: as §1
RXF 393 = assay: Cytotoxicity against human RXF393 cells after 48 hrs by SRB assay; conditions: RXF 393, 48 h; for TGI: read-out: pTGI (converted); in short: as §3

SMILES: CSC1=Nc2c(c(C)c(-c3ccccc3)n2CCCCl)C2=NC(=O)CN12
- GI50 (MDA-MB-435): 2.04 µM
- LC50 (MDA-MB-435): 17.4 µM
- TGI (MDA-MB-435): 4.68 µM
- GI50 (U-251): 3.89 µM
- LC50 (U-251): 53.7 µM
- TGI (U-251): 16.2 µM
- GI50 (NCI-H522): 3.89 µM
- CC50 (NCI-H522; read-out: pLC50 (the source's name) (converted)): 75.9 µM
- TGI (NCI-H522; read-out: pTGI (converted)): 19.1 µM
- GI50 (BT-549): 4.9 µM
- LC50 (BT-549): > 100 µM
- TGI (BT-549): 35.5 µM
- GI50 (EKVX): 6.92 µM
- LC50 (EKVX): > 100 µM
- TGI (EKVX): 30.9 µM
- GI50 (LOX IMVI): 4.17 µM
- LC50 (LOX IMVI): 50.1 µM
- TGI (LOX IMVI): 17.4 µM
- GI50 (SNB-19): 3.98 µM
- LC50 (SNB-19): 45.7 µM
- TGI (SNB-19): 17.8 µM
- GI50 (PC-3): 8.71 µM
- LC50 (PC-3): > 100 µM
- TGI (PC-3): > 100 µM
- GI50 (NCI-H322M): 9.77 µM
- LC50 (NCI-H322M): 58.9 µM
- TGI (NCI-H322M): 24.5 µM
- GI50 (COLO 205): 4.17 µM
- LC50 (COLO 205): 47.9 µM
- TGI (COLO 205): 15.1 µM
- GI50 (HCC 2998): 4.57 µM
- LC50 (HCC 2998): 64.6 µM
- TGI (HCC 2998): 19.5 µM
- GI50 (M14): 3.31 µM
- LC50 (M14): > 100 µM
- TGI (M14): 15.1 µM
- GI50 (CAKI-1): 4.57 µM
- LC50 (CAKI-1): > 100 µM
- TGI (CAKI-1): 28.2 µM
- GI50 (HOP-92): 11.5 µM
- LC50 (HOP-92): > 100 µM
- TGI (HOP-92; read-out: pTGI (converted)): 37.2 µM
- GI50 (SK-MEL-5): 3.47 µM
- LC50 (SK-MEL-5): 38 µM
- TGI (SK-MEL-5): 14.1 µM
- GI50 (UO-31): 10.5 µM
- LC50 (UO-31): 77.6 µM
- TGI (UO-31): 28.8 µM
- GI50 (NCI-H226): 11 µM
- LC50 (NCI-H226): 81.3 µM
- TGI (NCI-H226): 29.5 µM
- GI50 (NCI-H23): 8.32 µM
- LC50 (NCI-H23): > 100 µM
- TGI (NCI-H23): 46.8 µM
- GI50 (MDA-MB-231): 5.62 µM
- LC50 (MDA-MB-231): 77.6 µM
- TGI (MDA-MB-231): 24 µM
- GI50 (OVCAR-8): 16.2 µM
- LC50 (OVCAR-8): > 100 µM
- TGI (OVCAR-8): 72.4 µM
- GI50 (NCI/ADR-RES): 4.27 µM
- LC50 (NCI/ADR-RES): > 100 µM
- TGI (NCI/ADR-RES): > 100 µM
- GI50 (SF-295): 4.07 µM
- LC50 (SF-295): > 100 µM
- TGI (SF-295): 26.9 µM
- GI50 (SK-MEL-2): 10.5 µM
- LC50 (SK-MEL-2): 74.1 µM
- TGI (SK-MEL-2): 27.5 µM
- GI50 (HT-29): 3.89 µM
- LC50 (HT-29): > 100 µM
- TGI (HT-29): 19.5 µM
- GI50 (RXF 393): 11.2 µM
- LC50 (RXF 393): 79.4 µM
- TGI (RXF 393): 29.5 µM

SMILES: CSC1=Nc2c(c(C)c(-c3ccccc3)n2CCCN2CCCCC2)C2=NC(=O)CC(C)N12 (centres undefined)
- GI50 (MDA-MB-435): 2.88 µM
- LC50 (MDA-MB-435): 58.9 µM
- TGI (MDA-MB-435): 10.5 µM
- GI50 (U-251): 2.45 µM
- LC50 (U-251): 33.9 µM
- TGI (U-251): 11.2 µM
- GI50 (BT-549): 2.63 µM
- LC50 (BT-549): 85.1 µM
- TGI (BT-549): 9.55 µM
- GI50 (EKVX): 3.02 µM
- LC50 (EKVX): > 100 µM
- TGI (EKVX): 20 µM
- GI50 (LOX IMVI): 3.02 µM
- LC50 (LOX IMVI): 35.5 µM
- TGI (LOX IMVI): 12.9 µM
- GI50 (SNB-19): 2.95 µM
- LC50 (SNB-19): > 100 µM
- TGI (SNB-19): > 100 µM
- GI50 (PC-3): 1.38 µM
- LC50 (PC-3): 9.12 µM
- TGI (PC-3): 3.55 µM
- GI50 (NCI-H322M): 6.17 µM
- LC50 (NCI-H322M): > 100 µM
- TGI (NCI-H322M): 89.1 µM
- GI50 (COLO 205): 1.26 µM
- LC50 (COLO 205): 5.01 µM
- TGI (COLO 205): 2.51 µM
- GI50 (HCC 2998): 3.24 µM
- LC50 (HCC 2998): 61.7 µM
- TGI (HCC 2998): 16.2 µM
- GI50 (M14): 3.63 µM
- LC50 (M14): 64.6 µM
- TGI (M14): 17.4 µM
- LC50 (CAKI-1): > 100 µM
- TGI (CAKI-1): 18.6 µM
- LC50 (HOP-92): > 100 µM
- GI50 (SK-MEL-5): 2 µM
- LC50 (SK-MEL-5): 14.8 µM
- TGI (SK-MEL-5): 4.9 µM
- GI50 (UO-31): 5.01 µM
- LC50 (UO-31): 75.9 µM
- TGI (UO-31): 24 µM
- GI50 (NCI-H226): 3.55 µM
- LC50 (NCI-H226): > 100 µM
- TGI (NCI-H226): > 100 µM
- GI50 (NCI-H23): 2.95 µM
- LC50 (NCI-H23): > 100 µM
- TGI (NCI-H23): > 100 µM
- GI50 (MDA-MB-231): 1.82 µM
- LC50 (MDA-MB-231): > 100 µM
- TGI (MDA-MB-231): 9.55 µM
- GI50 (OVCAR-8): 3.72 µM
- LC50 (OVCAR-8): > 100 µM
- TGI (OVCAR-8): 30.9 µM
- GI50 (NCI/ADR-RES): 17 µM
- LC50 (NCI/ADR-RES): > 100 µM
- TGI (NCI/ADR-RES): 74.1 µM
- GI50 (SF-295): 2.57 µM
- LC50 (SF-295): 69.2 µM
- TGI (SF-295): 10.2 µM
- GI50 (SK-MEL-2): 2.14 µM
- LC50 (SK-MEL-2): 20.9 µM
- TGI (SK-MEL-2): 5.25 µM
- GI50 (HT-29): 1.62 µM
- LC50 (HT-29): > 100 µM
- TGI (HT-29): 7.24 µM
- GI50 (RXF 393): 1.51 µM
- LC50 (RXF 393): 25.1 µM
- TGI (RXF 393): 4.68 µM
